Measured values reported in ChEMBL document CHEMBL1123390, “3-Hydroxy-3-methylglutaryl-coenzyme A reductase inhibitors. 3. 7-(3,5-Disubstituted [1,1'-biphenyl]-2-yl)-3,5-dihydroxy-6-heptenoic acids and their lactone derivatives” (J Med Chem, 1986).

Columns and labels:
[1] = molecular target: T1, 3-hydroxy-3-methylglutaryl-coenzyme A reductase (Rattus norvegicus, UniProt P51639); assay: Inhibition of solubilized partially purified rat liver HMG-CoA reductase
T1 sequence (P51639 whole entry): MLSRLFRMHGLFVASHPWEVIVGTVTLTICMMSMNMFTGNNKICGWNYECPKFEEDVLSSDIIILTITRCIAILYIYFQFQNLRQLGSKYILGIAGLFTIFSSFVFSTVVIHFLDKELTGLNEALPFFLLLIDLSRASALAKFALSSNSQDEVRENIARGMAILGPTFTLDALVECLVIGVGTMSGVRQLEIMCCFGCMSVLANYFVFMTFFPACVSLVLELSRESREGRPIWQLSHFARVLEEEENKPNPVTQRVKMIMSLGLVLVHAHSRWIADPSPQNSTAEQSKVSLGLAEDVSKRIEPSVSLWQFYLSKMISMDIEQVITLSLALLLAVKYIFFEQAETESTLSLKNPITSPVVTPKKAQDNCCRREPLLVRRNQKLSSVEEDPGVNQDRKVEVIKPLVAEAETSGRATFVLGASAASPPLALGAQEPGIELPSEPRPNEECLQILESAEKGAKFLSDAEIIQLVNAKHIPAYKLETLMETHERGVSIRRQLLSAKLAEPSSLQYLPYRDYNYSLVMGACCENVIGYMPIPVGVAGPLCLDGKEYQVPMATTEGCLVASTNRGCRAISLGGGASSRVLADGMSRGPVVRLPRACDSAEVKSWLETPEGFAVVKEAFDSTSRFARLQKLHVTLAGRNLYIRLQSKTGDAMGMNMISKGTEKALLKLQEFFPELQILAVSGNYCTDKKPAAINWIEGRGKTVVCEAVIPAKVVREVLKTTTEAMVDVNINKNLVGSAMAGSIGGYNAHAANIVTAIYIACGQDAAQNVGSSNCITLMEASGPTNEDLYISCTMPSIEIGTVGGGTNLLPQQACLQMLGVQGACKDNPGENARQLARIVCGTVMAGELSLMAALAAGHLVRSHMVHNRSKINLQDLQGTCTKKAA
Method in brief: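 Enzyme inhibition was tested at four or five test-compound concentrations, and percentage inhibition was plotted against concentration. IC50 came from a straight line fitted to these points by least squares. The full protocol is given in part 1 of the series.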

[2] = molecular target: T2, 3-hydroxy-3-methylglutaryl-coenzyme A reductase (Rattus norvegicus) (UniProt P51639); assay: Inhibitory potency against purified rat liver HMG-CoA reductase relative to compactin
T2 sequence (whole entry): T1 sequence (P51639 whole entry)

SMILES | IC50 [1] [nM] | Relative potency [2]
Cc1cc(-c2cccc(Cl)c2/C=C/[C@@H]2C[C@@H](O)CC(=O)O2)ccc1F | 30 | 40
Cc1cc(C)c(/C=C/[C@@H]2C[C@@H](O)CC(=O)O2)c(-c2cc(C)c(F)c(C)c2)c1 | 10 | 150
Cc1cc(C)c(/C=C/[C@@H]2C[C@@H](O)CC(=O)O2)c(-c2ccc(F)c(C)c2)c1 (stereo in doubt; 110(-)) [listing 1 of 2 here] | 7300 | 
O=C1C[C@H](O)C[C@@H](/C=C/c2c(Cl)cc(Cl)cc2-c2ccc(F)cc2)O1 (stereo in doubt; 100(i)i) [listing 1 of 2 here] | 260 | 
O=C1C[C@H](O)C[C@@H](/C=C/c2c(Cl)cc(Cl)cc2-c2ccc(F)cc2)O1 (stereo in doubt; 100(+)h) [listing 1 of 2 here] | 5 | 
O=C1C[C@H](O)C[C@@H](/C=C/c2ccc(Cl)cc2Cl)O1 |  | 0.06
O=C1C[C@H](O)CC(CCc2c(Cl)cc(Cl)cc2-c2ccccc2)O1 (some centres undefined) | 100 | 18
Cc1cc(C)c(/C=C/[C@@H]2C[C@@H](O)CC(=O)O2)c(/C=C/c2ccc(Cl)cc2)c1 | 630 | 2.4
Cc1cc(C)c(/C=C/[C@@H]2C[C@@H](O)CC(=O)O2)c(-c2ccc(F)cc2)c1 | 13 | 96
O=C1C[C@H](O)C[C@@H](/C=C/c2c(Cl)cc(Cl)cc2-c2ccc(Cl)c(Cl)c2)O1 | 25 | 116
Cc1cc(C)c(/C=C/[C@@H]2C[C@@H](O)CC(=O)O2)c(-c2ccc(F)c(CO)c2)c1 | 49 | 26.5
O=C1C[C@H](O)C[C@@H](/C=C/c2c(Cl)cc(Cl)cc2-c2ccc(F)cc2)O1 (stereo in doubt; 100(i)i) [listing 2 of 2 here] |  | 5
Cc1ccc(-c2cc(Cl)cc(Cl)c2/C=C/[C@@H]2C[C@@H](O)CC(=O)O2)cc1 | 190 | 11
O=C1C[C@H](O)CC(CCc2c(Cl)cc(Cl)cc2Cc2ccccc2)O1 (some centres undefined) | 530 | 4.3
Cc1cc(C)cc(-c2cc(Cl)cc(Cl)c2/C=C/[C@@H]2C[C@@H](O)CC(=O)O2)c1 | 13 | 115
O=C1C[C@H](O)C[C@@H](/C=C/c2c(Cl)cc(Cl)cc2-c2ccc(F)cc2)O1 (stereo in doubt; 100) [listing 1 of 2 here] |  | 100
Cc1cc(C)c(/C=C/[C@@H]2C[C@@H](O)CC(=O)O2)c(-c2ccc(F)c(C)c2)c1 (stereo in doubt; 110 (+)) [listing 1 of 2 here] |  | 289
O=C1C[C@H](O)C[C@@H](/C=C/c2c(Cl)cc(Cl)cc2-c2ccc(F)cc2)O1 (stereo in doubt; 100) [listing 2 of 2 here] | 24 | 
O=C1C[C@H](O)C[C@@H](/C=C/c2c(Cl)cc(Cl)cc2CCc2ccccc2)O1 | 430 | 2.8
O=C1C[C@H](O)C[C@@H](/C=C/c2c(Cl)cc(Cl)cc2-c2ccc(F)cc2)O1 (stereo in doubt; 100(+)h) [listing 2 of 2 here] |  | 280
Cc1cc(C)c(/C=C/[C@@H]2C[C@@H](O)CC(=O)O2)c(-c2ccc(F)c(C)c2)c1 (stereo in doubt; 110(-)) [listing 2 of 2 here] |  | 0.18
O=C1C[C@H](O)C[C@@H](/C=C/c2c(Cl)cc(Cl)cc2-c2ccccc2)O1 | 80 | 26

SMILES | IC50 [1] [nM] | Relative potency [2]
Cc1cc(C)c(/C=C/[C@@H]2C[C@@H](O)CC(=O)O2)c(-c2ccc(F)c(C)c2)c1 (stereo in doubt; 110) [listing 1 of 2 here] | 7 | 
Cc1cc(-c2cc(Cl)cc(C)c2/C=C/[C@@H]2C[C@@H](O)CC(=O)O2)ccc1F | 6 | 233
COc1ccc(-c2cc(Cl)cc(Cl)c2/C=C/[C@@H]2C[C@@H](O)CC(=O)O2)cc1 | 470 | 2.6
Cc1cc(F)ccc1-c1cc(Cl)cc(Cl)c1/C=C/[C@@H]1C[C@@H](O)CC(=O)O1 | 36 | 33
O=C1C[C@H](O)C[C@@H](/C=C/c2ccccc2-c2ccccc2)O1 |  | 0.63
Cc1cc(C)c(/C=C/[C@@H]2C[C@@H](O)CC(=O)O2)c(-c2ccc(Cl)c(Cl)c2)c1 | 8 | 175
O=C1C[C@H](O)CC(CCc2ccccc2-c2ccccc2)O1 (some centres undefined) | 44000 | 0.44
O=C1C[C@H](O)C[C@@H](/C=C/c2c(Cl)cc(Cl)cc2-c2ccc(Cl)cc2)O1 | 36 | 58
Cc1cc(C)c(CCC2C[C@@H](O)CC(=O)O2)c(-c2ccc(F)c(C)c2)c1 (some centres undefined) | 22 | 45
Cc1cc(C)c(/C=C/[C@@H]2C[C@@H](O)CC(=O)O2)c(-c2ccc(F)c(C)c2)c1 (stereo in doubt; 110 (+)) [listing 2 of 2 here] | 7.6 | 
Cc1cc(C)cc(-c2cc(C)cc(C)c2/C=C/[C@@H]2C[C@@H](O)CC(=O)O2)c1 | 15 | 80
Cc1ccc(C)c(-c2ccc(Cl)c(Cl)c2)c1/C=C/[C@@H]1C[C@@H](O)CC(=O)O1 | 13 | 123
Cc1cc(Cl)c(/C=C/[C@@H]2C[C@@H](O)CC(=O)O2)c(-c2ccc(F)c(C)c2)c1 | 13 | 92
Cc1cccc(-c2cc(Cl)cc(Cl)c2/C=C/[C@@H]2C[C@@H](O)CC(=O)O2)c1 | 16 | 94
O=C1C[C@H](O)C[C@@H](/C=C/c2c(F)cc(F)cc2-c2ccc(F)cc2)O1 | 860 | 3.5
Cc1cc(-c2cc(Cl)cc(Cl)c2/C=C/[C@@H]2C[C@@H](O)CC(=O)O2)ccc1F | 29 | 100
Cc1cc(C)c(/C=C/[C@@H]2C[C@@H](O)CC(=O)O2)c(-c2ccc(F)c(C)c2)c1 (stereo in doubt; 110) [listing 2 of 2 here] |  | 171
Cc1ccccc1-c1cc(Cl)cc(Cl)c1/C=C/[C@@H]1C[C@@H](O)CC(=O)O1 | 370 | 3.2
CCc1cccc(-c2cc(Cl)cc(Cl)c2/C=C/[C@@H]2C[C@@H](O)CC(=O)O2)c1 | 44 | 30
O=C1C[C@H](O)C[C@@H](/C=C/c2c(Cl)cc(Cl)cc2-c2cccc(F)c2)O1 | 70 | 38.6
COc1cccc(-c2cc(Cl)cc(Cl)c2/C=C/[C@@H]2C[C@@H](O)CC(=O)O2)c1 | 50 | 26
O=C1C[C@H](O)C[C@@H](/C=C/c2c(Cl)cc(Cl)cc2-c2cc(Cl)cc(Cl)c2)O1 | 37 | 78
